A short description of data set [1]: Cytotoxicity against MDBK cells after 48 to 96 hrs by MTT assay. It is filed as cell-based, Bos taurus. To be noted: cattle. The procedure, abridged:
(§1)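 Cell seeding: MDBK at 6 × 10^5 cells/mL in MEM-E with 10% horse serum and 1 mM Na pyruvate; BHK at 1 × 10^6 cells/mL in MEM-E with 10% FBS. Serial compound dilutions, 37 °C, 5% CO2. Viability of mock-infected cells by MTT after 48–96 h; CC50 is the concentration reducing viability by 50%.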

A further data set deals with Vaccinia virus. The experiment in a line: Antiviral activity against Vaccinia virus Elstree-Lister infected in african green monkey Vero cells after 3 days by plaque reduction assay. It is filed as functional, organism-based. The conditions noted are these: Orthopoxvirus vaccinia, 72 h.
Data set [2] relates to Human immunodeficiency virus 1. The experiment in a line: Antiviral activity against HIV1 3B infected in human MT4 cells assessed as protection from virus-induced cytopathogenicity after 4 days by MTT method. It is filed as functional, organism-based. The procedure, abridged: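 MT-4 cells, 1 × 10^4/well in RPMI with or without serial compound dilutions, infected with HIV-1 IIIB, 100 CCID50 (m.o.i. 0.01). Protection from virus-induced cytopathogenicity read by MTT.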

A short description of data set [3]: (§2) Cytotoxicity against human MT4 cells after 96 hrs by MTT assay. It is filed as cell-based. The conditions noted are these: MT4 cells. The procedure, abridged:
(§3)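 Exponentially growing MT-4 cells at 1 × 10^5 cells/mL in RPMI-1640 with 10% FCS, exposed to serial compound dilutions at 37 °C, 5% CO2. Viability by MTT after 96 h; CC50 is the concentration reducing viability of mock-infected cells by 50%.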

Data set [4] deals with Vesicular stomatitis virus. Kind of data set: Antiviral activity against VSV Indiana lab infected in african green monkey Vero cells after 2 days by plaque reduction assay. The data set is classed as functional, organism-based.
A short description of data set [5]: Selectivity index, ratio of CC50 for african green monkey Vero cells to EC50 for Vaccinia virus Elstree-Lister. The data set is classed as toxicity, cell-based. To be noted: read-out: Ratio CC50/EC50.
The test system of data set [6] is Bovine viral diarrhea virus 1. The experiment in a line: Antiviral activity against Bovine viral diarrhea virus NADL infected in MDBK cells assessed as protection from virus-induced cytopathogenicity after 3 to 4 days by MTT method. It is filed as functional, organism-based, Bovine viral diarrhea virus 1-NADL. A digest of the protocol: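 Cytopathogenicity protection assay. MDBK cells at 3 × 10^4/well, grown overnight to confluence. Infected with BVDV NADL at m.o.i. 0.01 in MEM-E with 0.5% inactivated FBS, 1 mM Na pyruvate and 1% kanamycin. Serial compound dilutions added after 1 h. After 3–4 days at 37 °C, viability read by MTT; EC50 is the concentration giving 50% protection.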

In another data set the test system is Poliovirus 1. Kind of data set: Antiviral activity against Polio virus type1 Sabin strain Chat infected in african green monkey Vero cells after 2 days by plaque reduction assay. It is filed as functional, organism-based, Human poliovirus 1 strain Sabin. The conditions noted are these: Enterovirus C, 48 h.
The test system of another data set is Coxsackievirus B2. The experiment in a line: Antiviral activity against Human coxsackievirus B2 Ohio-1 infected in african green monkey Vero cells after 3 days by plaque reduction assay. The data set is classed as functional, organism-based, Coxsackievirus B2 (strain Ohio-1). The procedure, abridged: (§4)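 Plaque reduction assay. Vero 76 cells at 2 × 10^5/well, grown overnight to confluence in D-MEM with 10% FBS. Infected 2 h with 50–100 PFU/well, unadsorbed virus removed. Overlay of D-MEM with 1% inactivated FBS and 0.75% methylcellulose, with or without serial compound dilutions. Incubated at 37 °C for 3 days (HSV-1 KOS, CVB-2 Ohio-1) or 5 days (RSV A2). Fixed and stained with crystal violet in 50% ethanol; plaques counted; EC50 by linear regression.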

A short description of data set [7]: Cytotoxicity against BHK cells after 48 to 96 hrs by MTT assay. It is filed as cell-based, Mesocricetus auratus. The conditions noted are these: hamster. The procedure, abridged: as §1
A further data set relates to Human alphaherpesvirus 1. Kind of data set: Antiviral activity against HSV1 KOS infected in african green monkey Vero cells after 3 days by plaque reduction assay. The data set is classed as functional, organism-based. The conditions noted are these: Human alphaherpesvirus 1, KOS, 72 h. The procedure, abridged:
as §4

For data set [8], the system named is Respiratory syncytial virus. Kind of data set: Antiviral activity against RSV A2 infected in african green monkey Vero cells after 5 days by plaque reduction assay. The data set is classed as functional, organism-based. To be noted: human respiratory syncytial virus, A2, Vero, 120 h. The procedure, abridged: as §4
Data set [9] is described as follows: Cytotoxicity against african green monkey Vero cells. It is filed as cell-based. To be noted: chlorocebus sabaeus. A digest of the protocol: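 Vero 76 monolayers exposed to serial compound dilutions, run in parallel on the same 24-well plates as the plaque-reduction assays. CC50 is the concentration reducing viability of mock-infected cells by 50%.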
In another data set the test system is Yellow fever virus. Kind of data set: Antiviral activity against Yellow fever virus 17D infected in BHK cells assessed as protection from virus-induced cytopathogenicity after 3 to 4 days by MTT method. The data set is classed as functional, organism-based.
Data set [10] is described as follows: Selectivity index, ratio of CC50 for human MT4 cells to EC50 for Vaccinia virus Elstree-Lister. The data set is classed as toxicity, cell-based. To be noted: read-out: Ratio CC50/EC50.
For data set [11], the system named is Hepatitis C virus. The experiment in a line: Antiviral activity against HCV Con1 expressed in human HuH7 cells assessed as NS4A expression after 72 hrs by ELISA-based replicon assay. The data set is classed as functional, organism-based, Hepacivirus hominis. The conditions noted are these: isolate Con1, Huh-7, 72 h. A digest of the protocol: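 GS4.1 cells (Huh-7 carrying HCV Con1 subgenomic replicon) at 7.5 × 10^3/well. Ten twofold compound dilutions (top 75 µM), 0.5% DMSO, 72 h at 37 °C; replicon-free Huh-7 as negative control. NS4A measured by ELISA with anti-NS4A mAb A-236, peroxidase secondary and o-phenylenediamine, absorbance 492 nm. EC50 by four-parameter sigmoidal fit.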

The nature of data set [12]: Selectivity index, ratio of CC50 for human MT4 cells to EC50 for Bovine viral diarrhea virus NADL. To be noted: read-out: Ratio CC50/EC50. It is filed as toxicity, cell-based.
Data set [13] concerns Bovine viral diarrhea virus 1. Kind of data set: Antiviral activity against Bovine viral diarrhea virus NADL infected in MDBK cells assessed as inhibition of post viral entry pre-budding stage of replication administered at 13 hrs post infection measured after 24 to 36 hrs by plaque reduction assay. The data set is classed as functional, organism-based. To be noted: Bovine viral diarrhea virus 1-NADL. A digest of the protocol:
(§5)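 MDBK monolayers inoculated at room temperature with BVDV NADL, 300 PFU (m.o.i. 0.01 PFU/cell), 60 min adsorption, washed, kept in MEM-E + 1 mM Na pyruvate + 0.5% inactivated FBS at 37 °C. Medium containing 10× compound added for one window (−1–0, 0–2, 2–4 … 12–14 h), then washed out and fresh medium given. CPE scored at 24–36 h; viral titre by plaque assay.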

The nature of data set [14]: Cytotoxicity against human HuH7 cells after 72 hrs. The data set is classed as cell-based, Huh-7. A digest of the protocol: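 GS4.1 replicon cells treated as in the replicon assay (twofold dilutions up to 75 µM, 72 h). Viability by CellTiter 96 AQueous One Solution; CC50 from % cytotoxicity versus concentration.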
The nature of data set [15]: Inhibition of Bovine viral diarrhea virus NADL NS5B Cdelta24 RNA dependent RNA polymerase expressed in Escherichia coli after 30 mins by fluorescence assay. Details: species or system Bovine viral diarrhea virus 1-NADL. A digest of the protocol: (§6)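 N-His-tagged NS5B from E. coli Rosetta2(DE3)pLysS (BVDV C-terminal Δ24; HCV1b Δ21), Ni-NTA purified, 500–600 ng per 20 µL reaction. Template 10 µg/mL poly(rC), primer 0.1 µg/mL oligo(rG)12, substrate 80 µM GTP; 20 mM Tris pH 7.0, 0.5 mM MnCl2 or 5 mM MgCl2, 5% DMSO. Enzyme pre-incubated with drug 30 min at room temperature.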

Data set [16] can be described thus: Selectivity index, ratio of CC50 for MDBK cells to EC50 for Bovine viral diarrhea virus NADL. The conditions noted are these: cattle, read-out: Ratio CC50/EC50. The data set is classed as toxicity, cell-based.
In data set [17] the test system is Bovine viral diarrhea virus 1. Kind of data set: Antiviral activity against Bovine viral diarrhea virus NADL infected in MDBK cells assessed as inhibition of viral replication administered up to 4 hrs post infection measured after 24 to 36 hrs by plaque reduction assay. The data set is classed as functional, organism-based. To be noted: Bovine viral diarrhea virus 1-NADL. A digest of the protocol: as §5

In data set [18] the test system is Bovine viral diarrhea virus 1. The experiment in a line: Antiviral activity against Bovine viral diarrhea virus NADL infected in MDBK cells assessed as protection from virus-induced cytopathogenicity administered up to 6 hrs post infection measured after 24 to 36 hrs by plaque reduction assay. The data set is classed as functional, organism-based. To be noted: Bovine viral diarrhea virus 1-NADL. A digest of the protocol: as §5

Data set [19] deals with Hepatitis C virus. Kind of data set: Inhibition of HCV 1b NS5B Cdelta21 RNA dependent RNA polymerase expressed in Escherichia coli after 30 mins by fluorescence assay. The data set is classed as functional, Hepatitis C virus subtype 1b. The conditions noted are these: 0.5 h. The procedure, abridged:
as §6

In another data set the test system is MT4. The data set is described as §2. It is filed as cell-based. The conditions noted are these: mt4, 96 h, 96 h. The procedure, abridged: as §3
Where [20] appears, read: Bovine viral diarrhea virus isolates and strains, MDBK.

Calls of active or inactive are those of the source.

In the case of `O=[N+]([O-])c1ccc(-c2nc3cc(Cl)c(Cl)cc3[nH]2)cc1`, the CC50 is 56 µM in data set [1] (MDBK cells), over 100 µM in data set [7] and at least 100 µM in data set [9]. Further, the EC50 in the data set with Vaccinia virus is 0.1 µM; in data set [6] (setting [20]) it was over 56 µM; in the data set on Poliovirus 1, over 100 µM; in the data set on Coxsackievirus B2 (Enterovirus B, Vero, 72 h) it was over 100 µM; in the data set on Human alphaherpesvirus 1, over 100 µM; in data set [8] it was over 100 µM. For the same molecule, the EC50 in the data set on Yellow fever virus was over 100 µM. The result in data set [2] and in data set [4] was inactive. Moreover, the half-maximal cytotoxic concentration (CC50) at 96 h in data set [3] was 17 µM. In addition, the selectivity ratio was at least 1000 in [5] and 170 in [10].
Turning to `CC(=O)Nc1ccc(-c2nc3cc([N+](=O)[O-])ccc3[nH]2)cc1`, the EC50 is 38 µM with Hepatitis C virus [11]; 0.8 µM in [6] (setting [20]); over 100 µM in the data set on Poliovirus 1; over 100 µM in the data set on Coxsackievirus B2 (Enterovirus B, Vero, 72 h); over 100 µM in the data set with Human alphaherpesvirus 1; over 100 µM in the data set on Yellow fever virus. Further, the selectivity ratio in [12] and in data set [16] was over 125 throughout. In addition, the CC50 in [1] (MDBK cells), in [7] and in [9] was over 100 µM in each case. The outcome in [13], in [17] and in data set [18] was Active. Moreover, the outcome in data set [2] and in [4] was inactive. For the same molecule, in data set [14], the 50% cytotoxic concentration (CC50) at 72 h was over 90 µM. This molecule also showed a 50% cytotoxic concentration (CC50) at 96 h in [3] of over 100 µM. In addition, the concentration for half-maximal inhibition (IC50) was 12 µM in [15] and 30 µM with Hepatitis C virus [19].
With `O=C(CN1CCOCC1)Nc1ccc(-c2nc3cc(Cl)c(Cl)cc3[nH]2)cc1`, the cytotoxic concentration (CC50) (in [1] (mdbk); in the data set with MT4; in [7]; in [9]) was over 100 µM each time. Moreover, the outcome in data set [2] and in [4] was inactive. Besides, the EC50 (in [6] (mdbk); in the data set on Coxsackievirus B2 (vero); in the data set with Yellow fever virus) was over 100 µM in each case.

For the origin of these results see ChEMBL document CHEMBL1156237, “Antiviral activity of benzimidazole derivatives. II. Antiviral activity of 2-phenylbenzimidazole derivatives” (Bioorg Med Chem, 2010).
